Reference: ChEMBL document CHEMBL4414562, “Discovery of the First in Vivo Active Inhibitors of the Soluble Epoxide Hydrolase Phosphatase Domain” (J Med Chem, 2019)
Activity calls are given as the source filed them. The rule behind the calls is not given here.

Experiments:
[1] = target: T1, Retinoic acid receptor RXR-alpha (Homo sapiens) (UniProt P19793); assay: Activation of Gal4-fused human RXRalpha LBD transfected in HEK293T cells at 10 uM after 12 to 14 hrs by luciferase reporter gene assay; format: cell-based
T1 sequence (whole entry): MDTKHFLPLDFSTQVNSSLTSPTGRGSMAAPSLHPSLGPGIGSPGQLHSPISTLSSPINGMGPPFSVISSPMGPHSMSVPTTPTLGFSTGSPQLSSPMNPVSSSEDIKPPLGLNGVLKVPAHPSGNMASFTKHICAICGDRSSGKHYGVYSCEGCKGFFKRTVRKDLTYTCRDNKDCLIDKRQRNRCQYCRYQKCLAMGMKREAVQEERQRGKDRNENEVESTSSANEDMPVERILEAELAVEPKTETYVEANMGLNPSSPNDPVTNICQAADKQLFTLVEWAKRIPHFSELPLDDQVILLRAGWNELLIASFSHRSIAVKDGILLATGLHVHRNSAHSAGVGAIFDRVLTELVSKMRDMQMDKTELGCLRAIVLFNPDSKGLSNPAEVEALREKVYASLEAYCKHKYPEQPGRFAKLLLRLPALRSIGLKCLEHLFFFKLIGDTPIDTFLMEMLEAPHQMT
Outline: (§1)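 Gal4–human nuclear receptor LBD fusion (pFA-CMV-hNR-LBD) co-transfected with pFR-Luc and pRL-SV40 (Lipofectamine LTX) into HEK293T cells seeded the day before. 5 h post-transfection, compound added in Opti-MEM with 0.1% DMSO and incubated 12−14 h. Dual-Glo firefly/Renilla luciferase read. Activation expressed relative to reference agonist at 1 μM. Triplicates, ≥3 independent experiments.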

[2] = Inhibition of hexa-His-tagged human soluble epoxide hydrolase N-terminal phosphatase domain expressed in Escherichia coli BL21(DE3) pre-incubated for 30 mins before FDP substrate addition by fluorescence based assay
[3] = target: T2, Peroxisome proliferator-activated receptor alpha (Homo sapiens) (UniProt Q07869); assay: Activation of Gal4-fused human PPARalpha LBD transfected in HEK293T cells at 10 uM after 12 to 14 hrs by luciferase reporter gene assay; format: cell-based; outline: as §1
T2 sequence (whole entry): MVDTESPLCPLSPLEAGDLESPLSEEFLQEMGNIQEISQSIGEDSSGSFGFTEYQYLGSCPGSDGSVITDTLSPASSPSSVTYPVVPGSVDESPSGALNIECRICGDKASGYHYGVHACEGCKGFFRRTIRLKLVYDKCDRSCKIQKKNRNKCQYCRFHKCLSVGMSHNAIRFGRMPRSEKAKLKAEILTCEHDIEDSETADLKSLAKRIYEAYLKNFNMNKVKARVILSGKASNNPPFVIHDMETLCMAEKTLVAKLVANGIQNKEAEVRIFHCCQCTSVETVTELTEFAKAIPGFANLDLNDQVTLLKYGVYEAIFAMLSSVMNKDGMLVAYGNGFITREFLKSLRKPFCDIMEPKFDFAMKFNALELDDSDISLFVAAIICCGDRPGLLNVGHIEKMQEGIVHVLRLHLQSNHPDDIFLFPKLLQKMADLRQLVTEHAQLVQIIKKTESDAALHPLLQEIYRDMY

[4] = target: T3, Oxysterols receptor LXR-beta (Homo sapiens) (UniProt P55055); assay: Activation of Gal4-fused human LXRbeta LBD transfected in HEK293T cells at 10 uM after 12 to 14 hrs by luciferase reporter gene assay; format: cell-based; outline: as §1
T3 sequence (whole entry): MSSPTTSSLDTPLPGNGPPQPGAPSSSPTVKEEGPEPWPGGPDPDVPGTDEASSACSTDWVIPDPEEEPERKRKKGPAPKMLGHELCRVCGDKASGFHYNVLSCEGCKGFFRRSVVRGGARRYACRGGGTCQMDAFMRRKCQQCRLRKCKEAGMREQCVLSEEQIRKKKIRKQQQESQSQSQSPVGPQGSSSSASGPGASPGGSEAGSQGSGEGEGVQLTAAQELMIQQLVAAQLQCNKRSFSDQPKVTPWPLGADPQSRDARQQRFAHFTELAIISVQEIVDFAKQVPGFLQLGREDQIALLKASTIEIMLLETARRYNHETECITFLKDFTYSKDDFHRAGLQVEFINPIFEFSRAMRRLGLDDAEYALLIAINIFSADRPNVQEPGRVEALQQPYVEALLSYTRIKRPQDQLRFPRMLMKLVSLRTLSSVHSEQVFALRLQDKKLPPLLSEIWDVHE

[5] = target: T4, Bifunctional epoxide hydrolase 2 (Mus musculus, UniProt P34914); assay: Inhibition of phosphatase activity of full length mouse soluble epoxide hydrolase pre-incubated for 30 mins before FDP substrate addition by fluorescence based assay
T4 sequence (P34914 whole entry): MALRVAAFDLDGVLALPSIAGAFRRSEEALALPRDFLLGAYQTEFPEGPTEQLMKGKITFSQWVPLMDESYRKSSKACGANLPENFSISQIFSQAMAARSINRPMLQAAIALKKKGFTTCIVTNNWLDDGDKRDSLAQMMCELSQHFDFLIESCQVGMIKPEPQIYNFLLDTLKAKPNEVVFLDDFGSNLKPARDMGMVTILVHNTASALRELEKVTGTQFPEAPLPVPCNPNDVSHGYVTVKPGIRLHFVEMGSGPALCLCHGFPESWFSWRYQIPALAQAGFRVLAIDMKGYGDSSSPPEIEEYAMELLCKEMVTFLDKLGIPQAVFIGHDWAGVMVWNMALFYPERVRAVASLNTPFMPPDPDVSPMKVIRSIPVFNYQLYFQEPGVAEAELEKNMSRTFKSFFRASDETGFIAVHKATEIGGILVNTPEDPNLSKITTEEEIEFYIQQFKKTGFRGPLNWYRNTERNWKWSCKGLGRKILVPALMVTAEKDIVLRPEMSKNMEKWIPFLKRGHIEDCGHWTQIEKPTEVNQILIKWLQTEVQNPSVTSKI

[6] = target: T4, Bifunctional epoxide hydrolase 2; assay: Inhibition of hydrolase activity of full length mouse soluble epoxide hydrolase pre-incubated for 30 mins before PHOME substrate addition by fluorescence based assay
Outline: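 Hydrolase assay with 0.1 μM full-length enzyme in Bis-Tris pH 7 containing 0.1 mg/mL BSA and 0.01% Triton X-100. […] Reaction started with PHOME (50 μM final). 6-Methoxynaphthaldehyde fluorescence (ex 330/em 465 nm) read every minute for 45 min. Triplicates.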

| Activity [1] [%] | IC50 [2] [µM] | Activity [3] | Activity [4] | IC50 [5] [µM] | IC50 [6] [µM] | SMILES |
| --- | --- | --- | --- | --- | --- | --- |
| 14.4 | 5 | inactive | inactive | 35.5 | > 300 | O=C(O)CCc1nc(-c2ccccc2)c(-c2ccccc2)o1 [OXAPROZIN] |
| 77 | 0.058 | inactive | inactive | > 30 | > 30 | O=C(O)CCCc1nc(-c2ccc(Cl)c(Cl)c2)c(-c2ccccc2)o1 |
